# pIC50: −log10 of the molar value.
# Tests used:
# [1] = AUC in dog at 0.1 mg/kg, iv or 1 mg/kg, po; format: ADME, organism-based, Canis lupus familiaris; details: in vivo
# Method in brief: (§1)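 Single-dose PK study in mouse and rat (2 mg/kg iv, 5 mg/kg po), cynomolgus monkey (1 mg/kg iv and po) and dog (0.1 mg/kg iv, 1 mg/kg po). Dosing vehicle was 1:4:5 EtOH/propylene glycol/PEG400. Clearance, Vss, half-life, Cmax, Tmax, AUC (μM h) and oral %F were derived from plasma levels.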
# [2] = Inhibition of calcium channel (unknown origin); design: species or system Homo sapiens
# [3] = Protein binding in rat plasma; format: ADME, cell-free; details: read-out: PPB
# [4] = Ratio of drug level in Sprague-Dawley rat brain to plasma at 3 mg/kg, iv administered as 10 mins infusion by LC-MS/MS analysis; format: ADME, organism-based; details: brain and plasma, read-out: BPR
# Oryctolagus cuniculus [5] = experiment: Antiatrial fibrillation activity in methoxamine-sensitised rabbit assessed as increase in atrial effective refractory period at 1 mg/kg, iv administered as 30 mins infusion relative to control; format: functional
# Method in brief: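 Rabbit, iv dosing at 1 or 3 mg/kg. AERP was measured at 10, 20 and 30 min time points as % prolongation, and plasma compound concentration was measured at the same time points and correlated with the AERP change.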
# Canis familiaris = experiment: Effect on QTc interval in pacing-induced mongrel dog heart failure model at 0.1 to 0.3 mg/kg, po; format: organism-based, Canis lupus familiaris; details: in vivo
# Method in brief: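 Simultaneous atrio-ventricular pacing dog model of atrial arrhythmia. Compound was given orally at 0.1 or 0.3 mg/kg in 10% EtOH/40% propylene glycol/50% PEG 400. AF inducibility was scored as mean number of AF inductions and total AF duration, with QTc monitored and plasma concentration measured. n = 7 control, 5 (0.1 mg/kg) and 6 (0.3 mg/kg) dogs.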
# [6] = Oral bioavailability in cynomolgus monkey at 1 mg/kg using crystalline form; format: ADME, organism-based, Macaca fascicularis; details: in vivo
# Method in brief: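 Oral %F in cynomolgus monkey at 1 mg/kg po, with the compound given as a micronized crystalline suspension rather than the solution vehicle (iv reference dose 1 mg/kg).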
# Oryctolagus cuniculus [7] = experiment: Antiatrial fibrillation activity in methoxamine-sensitised rabbit assessed as plasma concentration required to show increase in atrial effective refractory period at 0.17 mg/kg, iv administered as 1 min infusion; format: functional, organism-based
# Method in brief: (§2)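 Rabbit, iv infusion of compound in DMF (0.17 mg/mL) with a 0.17 mg/kg maintenance dose. AERP was normalized to DMF vehicle, with time counted from the start of the maintenance infusion. Tissues were collected after 30 min. n = 3 rabbits; means ± standard error.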
# Oryctolagus cuniculus [8] = experiment: Antiatrial fibrillation activity in methoxamine-sensitised rabbit assessed as increase in atrial effective refractory period at 0.17 mg/kg, iv measured 30 mins post infusion relative to control; format: functional; method in brief: as §2
# [9] = Tmax in cynomolgus monkey at 1 mg/kg, iv or 1 mg/kg, po; format: ADME, organism-based, Macaca fascicularis; details: in vivo
# Method in brief: (§3)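 Single-dose PK in mouse and rat (2 mg/kg iv, 5 mg/kg po), cynomolgus monkey (1 mg/kg iv and po) and dog (0.1 mg/kg iv, 1 mg/kg po). Dosing vehicle was 1:4:5 EtOH/propylene glycol/PEG400. Parameters reported: clearance, Vss, half-life, Cmax, Tmax, AUC and oral bioavailability.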
# [10] = Plasma concentration in methoxamine-sensitised rabbit at 3 mg/kg, iv administered as 20 mins infusion; format: ADME, organism-based, Oryctolagus cuniculus
# [11] = Half life in rat at 2 mg/kg, iv or 5 mg/kg, po; format: ADME, organism-based; details: in vivo; method in brief: as §1
# [12] = Volume of distribution at steady state in mouse at 2 mg/kg, iv or 5 mg/kg, po; format: ADME, organism-based; details: in vivo, read-out: Vdss; method in brief: as §3
# Oryctolagus cuniculus [13] = experiment: Effect on ventricle effective refractory period in methoxamine-sensitised rabbit at 3 mg/kg, iv administered as 10 to 30 mins infusion; format: ADME, organism-based; details: in vivo
# [14] = Oral bioavailability in dog at 1 mg/kg; format: ADME, organism-based, Canis lupus familiaris; details: in vivo; method in brief: as §3
# [15] = Oral bioavailability in cynomolgus monkey at 1 mg/kg; format: ADME, organism-based, Macaca fascicularis; details: in vivo; method in brief: as §1
# Oryctolagus cuniculus [16] = experiment: Antiatrial fibrillation activity in methoxamine-sensitised rabbit assessed as increase in atrial effective refractory period at 0.17 mg/kg, iv administered as 30 mins infusion relative to control; format: functional; method in brief: as §2
# [17] = Tmax in rat at 2 mg/kg, iv or 5 mg/kg, po; format: ADME, organism-based; details: in vivo; method in brief: as §3
# Plasma [18] = experiment: Plasma concentration in pacing-induced mongrel dog heart failure model at 0.3 mg/kg, po; format: ADME, organism-based, Canis lupus familiaris; details: in vivo
# Method in brief: (§4)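 Simultaneous atrio-ventricular pacing dog model used to measure AF inducibility. Dogs were dosed orally at 0.1 mg/kg (n = 5) or 0.3 mg/kg (n = 6) in 10% EtOH/40% propylene glycol/50% PEG 400, and plasma concentration was measured alongside AF inductions and QTc.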
# [19] = Oral bioavailability in rat at 5 mg/kg; format: ADME, organism-based; details: in vivo; method in brief: as §3
# [20] = Plasma concentration in methoxamine-sensitised rabbit at 3 mg/kg, iv administered as 10 mins infusion; format: ADME, organism-based, Oryctolagus cuniculus
# Salmonella typhimurium = experiment: Genotoxicity in Salmonella typhimurium by Ames test; format: toxicity; details: salmonella enterica subsp. enterica serovar typhimurium
# [21] = Volume of distribution at steady state in dog at 0.1 mg/kg, iv or 1 mg/kg, po; format: ADME, organism-based, Canis lupus familiaris; details: in vivo, read-out: Vdss; method in brief: as §3
# [22] = Volume of distribution at steady state in rat at 2 mg/kg, iv or 5 mg/kg, po; format: ADME, organism-based; details: in vivo, read-out: Vdss; method in brief: as §3
# [23] = Clearance in cynomolgus monkey at 1 mg/kg, iv or 1 mg/kg, po; format: ADME, organism-based, Macaca fascicularis; details: in vivo; method in brief: as §1
# [24] = Cmax in dog at 0.1 mg/kg, iv or 1 mg/kg, po; format: ADME, organism-based, Canis lupus familiaris; details: in vivo; method in brief: as §1
# Plasma [25] = experiment: Plasma concentration in pacing-induced mongrel dog heart failure model at 0.1 mg/kg, po; format: ADME, organism-based, Canis lupus familiaris; details: in vivo; method in brief: as §4
# [26] = Plasma concentration in methoxamine-sensitised rabbit at 3 mg/kg, iv administered as 30 mins infusion; format: ADME, organism-based, Oryctolagus cuniculus
# [27] = Solubility of the compound in pH 1 to 8 solution using crystalline form; format: physicochemical
# Oryctolagus cuniculus [28] = experiment: Antiatrial fibrillation activity in methoxamine-sensitised rabbit assessed as plasma concentration required to show increase in atrial effective refractory period at 0.17 mg/kg, iv administered as 15 mins infusion; format: functional, organism-based; method in brief: as §2
# [29] = Tmax in mouse at 2 mg/kg, iv or 5 mg/kg, po; format: ADME, organism-based; details: in vivo; method in brief: as §3
# Oryctolagus cuniculus [30] = experiment: Antiatrial fibrillation activity in methoxamine-sensitised rabbit assessed as plasma concentration required to show increase in atrial effective refractory period at 0.17 mg/kg, iv measured 30 mins post infusion; format: functional, organism-based; method in brief: as §2
# Oryctolagus cuniculus [31] = experiment: Antiatrial fibrillation activity in methoxamine-sensitised rabbit assessed as plasma concentration required to show increase in atrial effective refractory period at 0.17 mg/kg, iv measured 15 mins post infusion; format: functional, organism-based; method in brief: as §2
# [32] = AUC in rat at 2 mg/kg, iv or 5 mg/kg, po; format: ADME, organism-based; details: in vivo; method in brief: as §1
# [33] = Oral bioavailability in rat at 5 mg/kg using crystalline form; format: ADME, organism-based; details: in vivo
# [34] = Clearance in rat at 2 mg/kg, iv or 5 mg/kg, po; format: ADME, organism-based; details: in vivo; method in brief: as §1
# [35] = AUC in cynomolgus monkey at 1 mg/kg, iv or 1 mg/kg, po; format: ADME, organism-based, Macaca fascicularis; details: in vivo; method in brief: as §1
# [36] = AUC in mouse at 2 mg/kg, iv or 5 mg/kg, po; format: ADME, organism-based; details: in vivo; method in brief: as §1
smiles,measurement,setting,value
NS(=O)(=O)c1cncc(-c2nc(NCc3ccccn3)c3c(-c4ccccc4)cccc3n2)c1 [BMS-919373],AUC,[1],590 µM·h
same,pIC50,[2],< 5.00
same,fraction unbound,[3],< 0.01
same,Kp at 10 min,[4],0.1
same,Activity,Oryctolagus cuniculus [5],10.7%
same,Activity,Canis familiaris,Non-Toxic
same,bioavailability,[6],54%
same,Cp,Oryctolagus cuniculus [7],0.42 µM
same,Activity,Oryctolagus cuniculus [8],11.4%
same,Tmax,[9],4.9 h
same,concentration at 20 min,[10],3600 nM
same,half-life,[11],3.2 h
same,Vd,[12],1.8 L/kg
same,Activity,Oryctolagus cuniculus [13],Non-Toxic
same,bioavailability,[14],64%
same,bioavailability,[15],100%
same,Activity,Oryctolagus cuniculus [16],12.7%
same,Tmax,[17],2.6 h
same,concentration,Plasma [18],1840 nM
same,bioavailability,[19],100%
same,concentration at 10 min,[20],2300 nM
same,Activity,Salmonella typhimurium,Non-Toxic
same,Vd,[21],0.2 L/kg
same,Vd,[22],0.9 L/kg
same,clearance,[23],3.2 mL/min/kg
same,Cmax,[24],7800 nM
same,concentration,Plasma [25],470 nM
same,concentration at 0.5 h,[26],3300 nM
same,solubility,[27],Soluble
same,Cp,Oryctolagus cuniculus [28],0.16 µM
same,Tmax,[29],0.5 h
same,Cp,Oryctolagus cuniculus [30],0.09 µM
same,Cp,Oryctolagus cuniculus [31],0.1 µM
same,AUC,[32],49 µM·h
same,bioavailability,[33],35%
same,clearance,[34],3.3 mL/min/kg
same,AUC,[35],11 µM·h
same,AUC,[36],21 µM·h

# Reference: ChEMBL document CHEMBL4014310, “Selective IKur Inhibitors for the Potential Treatment of Atrial Fibrillation: Optimization of the Phenyl Quinazoline Series Leading to Clinical Candidate 5-[5-Phenyl-4-(pyridin-2-ylmethylamino)quinazolin-2-yl]pyridine-3-sulfonamide” (J Med Chem, 2017)
